Measurements from ChEMBL document CHEMBL1156878, “New benzoxanthone derivatives as topoisomerase inhibitors and DNA cross-linkers” (Bioorg Med Chem, 2010).
Structures can show the parent of a compound that is named as a salt. The source made the active and inactive calls. The calls are words filed in the database; no cut-off is given here.

Experiments:
HT-29 = assay: Cytotoxicity against human HT-29 cells after 48 hrs […]; assay type: functional, cell-based; settings: HT-29, 48 h
[1] = biological target: T1, DNA topoisomerase 1 (Homo sapiens) (UniProt P11387); assay: Inhibition of human recombinant topoisomerase 1-mediated pBR322 DNA relaxation at 20 uM by gel electrophoresis
T1 sequence (whole entry): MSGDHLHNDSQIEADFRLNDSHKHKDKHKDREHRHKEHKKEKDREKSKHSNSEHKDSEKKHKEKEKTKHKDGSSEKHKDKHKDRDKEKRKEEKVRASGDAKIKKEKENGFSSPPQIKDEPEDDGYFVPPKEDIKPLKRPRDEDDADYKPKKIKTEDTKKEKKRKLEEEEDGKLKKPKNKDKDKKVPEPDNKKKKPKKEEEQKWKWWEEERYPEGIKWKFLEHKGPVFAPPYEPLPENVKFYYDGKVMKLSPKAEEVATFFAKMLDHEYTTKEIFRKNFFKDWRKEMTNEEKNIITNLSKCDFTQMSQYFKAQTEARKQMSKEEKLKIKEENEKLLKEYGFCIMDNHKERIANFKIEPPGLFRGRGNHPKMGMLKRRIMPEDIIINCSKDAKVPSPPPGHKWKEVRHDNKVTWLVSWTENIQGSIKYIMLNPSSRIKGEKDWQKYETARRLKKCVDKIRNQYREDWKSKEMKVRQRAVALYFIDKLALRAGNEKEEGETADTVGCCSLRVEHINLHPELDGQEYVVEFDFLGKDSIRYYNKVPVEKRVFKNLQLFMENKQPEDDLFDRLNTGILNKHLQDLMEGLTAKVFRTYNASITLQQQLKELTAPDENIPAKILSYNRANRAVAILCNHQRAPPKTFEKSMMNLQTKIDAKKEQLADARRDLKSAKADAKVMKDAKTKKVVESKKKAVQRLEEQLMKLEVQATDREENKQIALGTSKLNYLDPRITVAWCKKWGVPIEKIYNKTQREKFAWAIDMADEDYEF
In short: (§1)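 Relaxation of 100 ng supercoiled pBR322 by 0.4 units recombinant human topo I, with or without compound (20 mM DMSO stocks), at 37 °C for 30 min. Buffer: 10 mM Tris-HCl pH 7.9, 150 mM NaCl, 0.1% BSA, 1 mM spermidine, 5% glycerol. Run on 1% agarose gel in TAE at 15 V for 7 h, stained with ethidium bromide, bands quantified under UV to give inhibition ratio.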

MDA-MB-231 = assay: Cytotoxicity against human MDA-MB-231 cells after 48 hrs by MTT assay; assay type: functional, cell-based; settings: MDA-MB-231, 48 h
In short: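 Cells seeded at 2–4 × 10⁴ per well and grown overnight in medium with 10% FBS at 37 °C, 5% CO₂. Medium was then replaced with medium holding graded compound concentrations. Absorbance was read at 450 nm and IC50 fitted to a four-parameter logistic equation. Mean of three experiments run in triplicate.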

[2] = biological target: DNA topoisomerase 2-alpha (Homo sapiens) (UniProt P11388); assay: Inhibition of human recombinant DNA topoisomerase 2alpha -mediated pBR322 DNA relaxation at 100 uM by gel electrophoresis
Chain of DNA topoisomerase 2-alpha (Homo sapiens) (P11388 whole entry): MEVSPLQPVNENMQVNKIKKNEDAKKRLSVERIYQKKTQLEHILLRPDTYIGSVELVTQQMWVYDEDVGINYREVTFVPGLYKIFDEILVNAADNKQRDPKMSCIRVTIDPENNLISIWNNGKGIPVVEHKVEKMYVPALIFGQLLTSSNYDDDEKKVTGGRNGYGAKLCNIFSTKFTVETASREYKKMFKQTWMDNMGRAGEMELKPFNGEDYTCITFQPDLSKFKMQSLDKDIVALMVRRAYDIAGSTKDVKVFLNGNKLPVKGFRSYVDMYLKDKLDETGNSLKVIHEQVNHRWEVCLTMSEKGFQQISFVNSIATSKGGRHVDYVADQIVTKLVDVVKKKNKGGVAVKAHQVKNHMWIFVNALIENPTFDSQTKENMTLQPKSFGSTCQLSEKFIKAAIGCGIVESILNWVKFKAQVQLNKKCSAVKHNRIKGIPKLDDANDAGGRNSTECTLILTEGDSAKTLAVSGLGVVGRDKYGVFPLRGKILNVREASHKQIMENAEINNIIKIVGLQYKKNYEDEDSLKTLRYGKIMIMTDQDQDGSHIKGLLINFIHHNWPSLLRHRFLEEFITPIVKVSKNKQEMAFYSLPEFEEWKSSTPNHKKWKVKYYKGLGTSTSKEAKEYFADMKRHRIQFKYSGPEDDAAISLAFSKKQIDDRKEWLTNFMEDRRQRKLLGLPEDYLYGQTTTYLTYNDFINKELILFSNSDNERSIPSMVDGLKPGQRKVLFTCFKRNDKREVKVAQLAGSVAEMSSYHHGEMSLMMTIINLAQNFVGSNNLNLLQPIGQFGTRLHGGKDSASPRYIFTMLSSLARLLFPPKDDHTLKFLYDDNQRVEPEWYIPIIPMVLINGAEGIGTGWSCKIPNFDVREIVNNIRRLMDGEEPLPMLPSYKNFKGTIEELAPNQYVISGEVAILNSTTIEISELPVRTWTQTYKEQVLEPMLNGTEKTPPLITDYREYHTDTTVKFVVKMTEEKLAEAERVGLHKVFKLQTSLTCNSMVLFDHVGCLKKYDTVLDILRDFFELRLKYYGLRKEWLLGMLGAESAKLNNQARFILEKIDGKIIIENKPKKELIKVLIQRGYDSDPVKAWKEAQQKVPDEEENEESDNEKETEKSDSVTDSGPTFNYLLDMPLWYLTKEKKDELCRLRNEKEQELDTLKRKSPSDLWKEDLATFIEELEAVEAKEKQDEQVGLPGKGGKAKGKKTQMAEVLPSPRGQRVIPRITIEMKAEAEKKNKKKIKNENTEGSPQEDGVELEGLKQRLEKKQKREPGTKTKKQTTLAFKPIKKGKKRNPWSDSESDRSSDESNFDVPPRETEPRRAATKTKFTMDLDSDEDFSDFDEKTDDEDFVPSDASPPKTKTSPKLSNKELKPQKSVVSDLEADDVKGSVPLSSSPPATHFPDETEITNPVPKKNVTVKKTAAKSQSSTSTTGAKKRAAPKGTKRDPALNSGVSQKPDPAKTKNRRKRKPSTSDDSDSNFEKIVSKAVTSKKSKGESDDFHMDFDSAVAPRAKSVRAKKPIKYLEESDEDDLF
In short: (§2)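 Relaxation of 200 ng supercoiled pBR322 by 1 unit human topo IIα, with or without compound, at 30 °C for 30 min. Buffer: 10 mM Tris-HCl pH 7.9, 50 mM NaCl, 50 mM KCl, 5 mM MgCl₂, 1 mM EDTA, 1 mM ATP, 15 µg/mL BSA. Stopped with EDTA and run on 1% agarose gel in TAE at 25 V for 4 h. Band analysis gave inhibition ratio.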

[3] = biological target: T1, DNA topoisomerase 1 (Homo sapiens); assay: Inhibition of human recombinant topoisomerase 1-mediated pBR322 DNA relaxation at 100 uM by gel electrophoresis; in short: as §1
[4] = biological target: DNA topoisomerase 2-alpha (Homo sapiens) (UniProt P11388); assay: Inhibition of human recombinant DNA topoisomerase 2alpha -mediated pBR322 DNA relaxation at 20 uM by gel electrophoresis; in short: as §2
DU-145 = assay: Cytotoxicity against human DU145 cells after 48 hrs by MTT assay; assay type: functional, cell-based; settings: DU-145, 48 h
In short: (§3)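 Cells seeded at 2–4 × 10⁴ per well and held overnight at 37 °C, 5% CO₂, in medium with 10% FBS. On day 2 the medium was replaced with medium holding graded compound concentrations. Absorbance was read at 450 nm and fitted to a four-parameter logistic equation for IC₅₀. Mean ± SD of three experiments, each in triplicate.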

HeLa = assay: Cytotoxicity against human HeLa cells after 48 hrs by MTT assay; assay type: functional, cell-based; in short: as §3
HL-60 = assay: Cytotoxicity against human HL60 cells after 48 hrs by MTT assay; assay type: functional, cell-based; settings: HL-60, 48 h; in short: as §3
Nucleic Acid = assay: Induction of DNA cross linking in linearized pBR322 at 100 uM by alkaline gel electrophoresis; assay type: nucleic-acid assay; settings: Escherichia coli
In short: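 pBR322 was linearized with EcoRI and ethanol-precipitated, then incubated with compound for 2 h at room temperature in 10 mM Tris–HCl, 1 mM EDTA, pH 8.0. Samples ran on a denaturing 1.2% alkaline agarose gel in 50 mM NaOH, 1 mM EDTA. The gel was neutralized 1 h in 100 mM Tris, 150 mM NaCl, pH 7.6, alongside a HindIII marker.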

SMILES	IC50 (HT-29) [µM]	inhibition [1] [%]	IC50 (MDA-MB-231) [µM]	inhibition [2] [%]	inhibition [3] [%]	inhibition [4] [%]	IC50 (DU-145) [µM]	IC50 (HeLa) [µM]	IC50 (HL-60) [µM]	Activity (Nucleic Acid)
O=c1c2ccc3ccccc3c2oc2cc(OCC3CS3)cc(O)c12 (stereo unspecified)	> 50	2.5	> 50	13.9	15.6	-0	10.8	> 50	22.6	
O=c1c2cc3ccccc3cc2oc2cc(OCC3CS3)cc(O)c12 (stereo unspecified)	5.4	-0	14.8	-0	0.5	7.2	1.55	8.52	2.48	
O=c1c2ccc3ccccc3c2oc2cc(OCC3CS3)cc(OCC3CS3)c12 (stereo unspecified)	> 50	56.5	> 50	71.9	79	72.7	5.66	25.6	37	
O=c1c2c(O)cc(OCC3CO3)cc2oc2ccc3ccccc3c12 (stereo unspecified)	0.96	9.7	> 50	3.7	-0	-0	1.4	> 100	2.31	
O=c1c2cc3ccccc3cc2oc2cc(OCC3CS3)cc(OCC3CS3)c12 (stereo unspecified)	1.66	-0	5.16	1.9	4.3	13.5	19.4	8.01	5.13	
O=c1c2c(OCC3CO3)cc(OCC3CO3)cc2oc2ccc3ccccc3c12 (stereo unspecified)	7.38	-0	> 50	1	18	-0	3.44	10.2	6.47	inactive
O=c1c2c(OCC3CS3)cc(OCC3CS3)cc2oc2ccc3ccccc3c12 (stereo unspecified)	0.75	-0	18.9	4.4	-0	8.4	1.32	24.9	1.85	
COc1cc([C@@H]2c3cc4c(cc3[C@@H](O[C@@H]3O[C@@H]5CO[C@@H](C)O[C@H]5[C@H](O)[C@H]3O)[C@H]3COC(=O)[C@H]23)OCO4)cc(OC)c1O [ETOPOSIDE]	1.42		2.87				1.63	0.47	0.97	
COc1cccc2c1C(=O)c1c(O)c3c(c(O)c1C2=O)C[C@@](O)(C(=O)CO)C[C@@H]3O[C@H]1C[C@H](N)[C@H](O)[C@H](C)O1 [DOXORUBICIN HYDROCHLORIDE]	0.95		3.15				1.19	0.71	0.94	
O=c1c2ccc3ccccc3c2oc2cc(OCC3CO3)cc(O)c12 (stereo unspecified)	18.9	10.6	0.73	9	1.7	5.5	2.56	> 50	3.67	
O=c1c2ccc3ccccc3c2oc2cc(OCC3CO3)cc(OCC3CO3)c12 (stereo unspecified)	8.2	-0	7.43	5.7	11.9	0.1	1.29	24.2	5.4	Active
O=c1c2cc3ccccc3cc2oc2cc(OCC3CO3)cc(OCC3CO3)c12 (stereo unspecified)	0.6	8.8	1.64	60.1	12.3	8.9	3.01	2.19	5.13	Active
O=c1c2cc3ccccc3cc2oc2cc(OCC3CO3)cc(O)c12 (stereo unspecified)	2.34	2.6	15.1	-0	13.7	-0	36.2	> 100	9.4	
CC[C@@]1(O)C(=O)OCc2c1cc1n(c2=O)Cc2cc3ccccc3nc2-1 [CAMPTOTHECIN]	0.85		0.92				3.57	0.86	0.065	
O=c1c2c(O)cc(OCC3CS3)cc2oc2ccc3ccccc3c12 (stereo unspecified)	3.58	2.4	29.1	5.3	-0	-0	8.76	> 100	3.48	
